From PubChem BioAssay
FGF22 binding-1: FGF22 (human) thermal shift binding. Q9HCT0. recombinant FGF22 thermal shift, SYPRO orange fluorescence; percent of sucrose octasulfate shift, DMSO zero. activity (Tm shift, normalised), % at 9.99 µM. actives 1.5% (n = 340,000). AID 651658;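 active = mean Tm shift, scaled 0 neutral to 100 positive control, at about 1.3% or above, every replicate too, limit read from the data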
Target sequence (Q9HCT0 whole entry, looked up): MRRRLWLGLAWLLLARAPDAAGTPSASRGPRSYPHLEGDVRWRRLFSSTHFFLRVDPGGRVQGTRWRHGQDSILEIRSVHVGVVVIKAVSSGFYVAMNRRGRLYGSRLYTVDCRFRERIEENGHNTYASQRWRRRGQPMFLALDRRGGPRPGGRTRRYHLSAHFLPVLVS
F508del corr: CFTR F508del correction in bronchial cells; actives 0.36% (n = 350,000); AID 720511; activity (quench increase), % at 7.58 µM; CFBE cells, YFP halide quenching; stimulated with forskolin plus potentiator P3; % fluorescence drop versus neutral controls;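 active = mean added fluorescence quench of at least 8% versus neutral control, with both replicates also reaching 8%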;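 note: cells transiently co-express mutant CFTR-F508del with the halide-sensitive YFP; corrector assay measuring rescue of mutant channel to the surface after 24 h compound exposure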
S100A4 MyoIIA: S100A4-myosin IIA interaction inhibition; actives 0.14% (n = 360,000); P26447; S100A4/TAMRA-MyoIIA peptide fluorescence polarization; inhibition, % at 10.7 µM;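 active = mean inhibition of at least 70% across replicates, with every replicate also reaching that level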
Target sequence (P26447 whole entry, looked up): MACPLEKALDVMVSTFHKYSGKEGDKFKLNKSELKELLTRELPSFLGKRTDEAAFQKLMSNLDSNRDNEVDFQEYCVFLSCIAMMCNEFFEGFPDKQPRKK
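Compound dosing: one dose per compound; test system: human S100A4 monomer with TAMRA-labelled myosin IIA peptide; probe or stimulus: TAMRA-labelled myosin IIA heavy-chain peptide probe, 5 nM; medium: HEPES buffer with Ca2+, pH 7.2; schedule: 5 min incubation before reading; benchmarks: neutral control DMSO, positive control TFP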
dFosB activator: enhances mouse delta FosB homodimer DNA binding; P13346; purified delta FosB, TAMRA-CDK5 oligo fluorescence polarization; percent of positive-control signal above neutral wells; activation, % at 25 µM; actives 0.99% (n = 340,000);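 active = mean activation above about 17%, with every replicate also reaching it, limit read from the data, passing the limit was not always enough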
Target sequence (P13346 whole entry, looked up): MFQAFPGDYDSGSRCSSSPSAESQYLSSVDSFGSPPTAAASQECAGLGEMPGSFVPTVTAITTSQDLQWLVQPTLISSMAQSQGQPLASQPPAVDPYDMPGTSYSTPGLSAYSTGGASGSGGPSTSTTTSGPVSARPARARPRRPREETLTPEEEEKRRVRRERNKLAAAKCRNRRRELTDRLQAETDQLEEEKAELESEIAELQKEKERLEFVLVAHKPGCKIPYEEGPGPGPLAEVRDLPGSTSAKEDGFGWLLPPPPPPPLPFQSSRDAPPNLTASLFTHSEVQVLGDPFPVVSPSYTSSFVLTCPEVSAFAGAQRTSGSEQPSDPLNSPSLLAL
FGF22 binding-2: binders of human FGF22 by thermal shift | shares compounds with FGF22 binding-1 | thermal shift activity, °C (ΔTm) at 38 µM | recombinant FGF22 thermal shift, SYPRO orange fluorescence | actives 2% (n = 1,000);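 active = fitted rise in melting shift crosses a set limit at or below the top valid dose tested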
FGF22 TSA: FGF22 (human) binding by thermal shift | Thermal shift assay, SYPRO orange, melting temperature shift | Tm shift (activity), % at 38 µM | AID 743017 | shares compounds with FGF22 binding-1 | 50 tested, under 10 active;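 active = compounds whose fitted dose curve of melting temperature shift rises past a set threshold within the tested doses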
SYPRO no-protein: compound-only SYPRO artifact for FGF22 binders; compound-only SYPRO orange thermal shift counter-screen, no protein; shares compounds with FGF22 binding-1; actives 2% (n = 1,000); AC50, µM (highest dose often 38 µM);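 active = rising signal whose fitted curve reaches the 0.54 level within the top valid dose, showing a melting point, actives reach about 13 µM in these data; inactive = the rest, including activity in the opposite direction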; note: value is where the raw curve crosses a fixed level and not half-maximal
An asterisk follows results filed as active; i = inactive; . = not tested or not shown; [ ] = dose if it differs, or a comment. Rows were chosen to be rich in hits. Some 2.2% of all compounds tested hit in one or more screens of this group.

SMILES | FGF22 binding-1 | F508del corr | S100A4 MyoIIA | dFosB activator | FGF22 binding-2 | SYPRO no-protein | others
O=C(CN1CCCCCC1)N1c2ccccc2C=Cc2ccccc21 | . | . | 11 | -4 | . | .
Cc1ccc(C(=O)Nc2ccc(S(=O)(=O)N3CCOCC3)cc2)cc1 | 1 | -2 | -1 | 0 | . | .
Cc1ccc(NC(=O)Cn2cc(C(=O)C3CC3)c3ccccc32)c(C)c1 | 0 | 0 | -2 | -6 | . | .
COc1ccc(NC(=O)N(C)C[C@@H]2Oc3ccc(NS(C)(=O)=O)cc3CC(=O)N([C@@H](C)CO)C[C@H]2C)cc1 | 16* | -1 | -8 | . | 0.14[42 µM] | i
O=[N+]([O-])c1ccc(Nc2cccc(F)c2)nc1 | 3.5* | -1 | -3 | -4 | 0.14 | i
CCOc1ccc(NC(=O)c2cccc(-n3cccc3)c2)cc1S(=O)(=O)N1CCOCC1 | 2.3* | -3 | 4 | -16 | -0.15 | i
CCNC(=O)C[C@@H]1CC[C@H]2[C@H](COc3ccc(NC(=O)Nc4c(C)noc4C)cc3C(=O)N2C)O1 | 0 | 1 | 7 | . | . | .
COCCN1CCN(Cc2nc(Cc3ccc(OC)c(OC)c3)no2)CC1 | 8.0* | 0 | 4 | -1 | 0.052 | i
CCN(CC)c1ccc2cc(S(=O)(=O)c3ccc(Cl)cc3)c(=O)oc2c1 | 24* | -3 | -6 | -10 | -0.14 | i
COc1cccc(S(=O)(=O)Nc2ccc3c(c2)[C@@H]2C[C@H](CC(=O)NCc4ccc(Cl)cc4)O[C@@H](CO)[C@@H]2O3)c1 | -1 | -2 | -7 | . | . | .
O=C(COc1cccc(Cl)c1)NCC(c1cccs1)N1CCOCC1 (configuration not stated) | 1.6* | 1 | -11 | -9 | -0.063 | i
Cc1ccccc1N/N=C/c1ccc(C#N)cc1 | 0 | -2 | -11 | 1 | . | .
O=C(O)C1CSC(c2ccc3c(c2)OCO3)N1 (configuration not stated) | 2.7* | 0 | -12 | -6 | 0.11 | i
C[C@H](CO)N1C[C@H](C)[C@@H](CN(C)C(=O)NC2CCCCC2)OCCCC[C@H](C)Oc2ccc(NS(=O)(=O)c3ccc(Cl)cc3)cc2C1=O | 0 | -1 | -3 | . | . | .
CC(=O)Nc1cccc(C(=O)N/N=C/c2c[nH]c3ccccc23)c1 | 3.8* | 4 | 0 | -4 | . | i | FGF22 TSA=0
O=C(O)c1cccc(NC(=S)NC(=O)c2ccc(-c3ccccc3)cc2)c1 | 0 | -1 | -3 | -9 | . | .
C[C@@H]1CCCCO[C@H](CN(C)C(=O)c2ccccc2)[C@H](C)CN([C@@H](C)CO)C(=O)c2cc(NS(=O)(=O)c3cccs3)ccc2O1 | 0 | 0 | -23 | . | . | .
C[C@@H]1CCCCO[C@@H](CN(C)C(=O)Nc2cccc3ccccc23)[C@H](C)CN([C@H](C)CO)C(=O)c2cc(NC(=O)c3ccncc3)ccc2O1 | 0 | 1 | 0 | . | . | .
O=C(Nc1nc(-c2ccccn2)cs1)c1cc2ccccc2o1 | 1.6* | 2 | 1 | -26 | -0.22 | i
Cc1ccc(CN2CCNC(=O)C2CC(=O)N(C)C2CCCCC2)cc1 (configuration not stated) | 1.5* | -4 | -4 | -6 | 0.1 | i
C[C@@H]1CN([C@@H](C)CO)S(=O)(=O)c2ccc(C3=CCCC3)cc2O[C@@H]1CN(C)C(=O)C1CCCCC1 | 1.5* | -2 | 6 | . | -0.032 | i
O=C(Nc1cc(Cl)cc(Cl)c1)N[C@H]1CC[C@H](CCNS(=O)(=O)c2cccc(F)c2)O[C@@H]1CO | 2.4* | 2 | 13 | . | 0.13[42 µM] | i
Cc1ccc2c(c1)C1CN(C)CCC1N2S(=O)(=O)c1ccc(C(C)C)cc1 (configuration not stated) | 14* | -2 | -8 | -5 | -0.02 | i
C[C@@H]1CN([C@@H](C)CO)S(=O)(=O)c2ccc(-c3ccncc3)cc2O[C@@H]1CN(C)C(=O)Nc1ccc(C(F)(F)F)cc1 | 1.5* | 4 | 4 | . | -0.076 | i
Cc1nn(C)cc1NC(=O)C[C@H]1CC[C@@H]2[C@@H](COc3ccc(NC(=O)C(C)C)cc3C(=O)N2C)O1 | 0 | 2 | . | . | . | .
SMILES | FGF22 binding-1 | F508del corr | S100A4 MyoIIA | dFosB activator | FGF22 binding-2 | SYPRO no-protein | others
O=C(Nc1cccc(S(=O)(=O)N2CCCCCC2)c1)c1cc(=O)c2ccccc2o1 | 1 | . | -7 | 1 | . | .
COc1ccc(NC(=O)Nc2ccc3c(c2)[C@@H]2C[C@@H](CC(=O)O)O[C@H](CO)[C@@H]2O3)cc1 | . | -1 | -2 | . | . | .
COc1cc(/C=N/NC(=O)c2cc3ccccc3[nH]2)ccc1O | 2.7* | 4 | -6 | -8 | 0.24 | i | FGF22 TSA=0
OCCN(CCO)c1ncnc2c1sc1nc(N3CCOCC3)c3c(c12)CCCC3 | . | . | . | 8 | . | .
C[C@@H]1CN([C@H](C)CO)S(=O)(=O)c2ccc(-c3cncnc3)cc2O[C@@H]1CN(C)C(=O)CN(C)C | 15* | 0 | 0 | . | 0.11 | i
O=C(N/N=C/c1ccc(-c2cccc([N+](=O)[O-])c2)o1)c1ccc([N+](=O)[O-])cc1 | 1.6* | -1 | 0 | -7 | -0.096 | i
Cc1nn(C)cc1NC(=O)C[C@H]1CC[C@H]2[C@H](COc3ccc(NC(=O)C(C)C)cc3C(=O)N2C)O1 | 0 | -1 | . | . | . | .
CNC[C@@H]1OCCCC[C@H](C)Oc2ccc(NS(=O)(=O)c3c(C)noc3C)cc2C(=O)N([C@@H](C)CO)C[C@@H]1C | 0 | -2 | . | . | . | .
COc1ccc(/C=N/NC(=O)CN(c2ccc(OC)cc2)S(=O)(=O)c2ccccc2)cc1 | 0 | 0 | 1 | -4 | . | .
CC(C)(C)NC(=O)CN(C(=O)CNS(=O)(=O)c1ccc(Cl)cc1)c1ccc2c(c1)OCCO2 | 40* | -2 | -5 | -5 | 0.1 | i
CCCCNC(=O)C1(C)CCCCN1C(=O)c1c(F)ccc(C)c1F (configuration not stated) | 1.7* | 5 | 5 | . | 0.19 | i
C[C@@H]1CN([C@H](C)CO)C(=O)c2cccc(NS(C)(=O)=O)c2O[C@H]1CN(C)C(=O)Nc1cccc2ccccc12 | 1 | -2 | 16 | . | . | .
S=C(NCCN1CCOCC1)Nc1ccc(-c2nc3ccccc3[nH]2)cc1 | 2.2* | -1 | -14 | 0 | -0.28 | i
O=C1c2ccccc2/C(=C\c2ccc(Br)s2)N1c1ccccc1 | 0 | 1 | -22 | 2 | . | .
COc1ccccc1CNC(=O)C[C@H]1CC[C@H](NC(=O)CN(C)C)[C@@H](CO)O1 | 0 | -2 | 2 | . | . | .
